# High-throughput results: PubChem BioAssay, several laboratories
# AHR activator – activates the human aryl hydrocarbon receptor; P35869; AHR-responsive luciferase reporter cells, luminescence; activation, % at 5 µM; actives 2.5% (n = 320,000); in the data active = activation above about 47%;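 note: 0% = vehicle wells and 100% = reference agonist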
# FXIIa inh 1536 – inhibitors of human coagulation factor XIIa; actives 0.3% (n = 220,000); P00748; inhibition, % at 5 µM; purified FXIIa, Boc-QGR-AMC fluorogenic substrate, 2 h; in the data active = inhibition above about 40%;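 note: 0% = enzyme with no compound and 100% = blank without enzyme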
# KLK5 inh – kallikrein 5 (human) inhibition; recombinant hK5, fluorogenic AMC substrate cleavage; AID 873; Q9Y337; inhibition, % at 5 µM; actives 0.59% (n = 210,000);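 active = inhibition of 40% or more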;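 note: 0% = enzyme controls without compound and 100% = no-enzyme blanks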
# Target sequence (Q9Y337 67-293 limits assumed): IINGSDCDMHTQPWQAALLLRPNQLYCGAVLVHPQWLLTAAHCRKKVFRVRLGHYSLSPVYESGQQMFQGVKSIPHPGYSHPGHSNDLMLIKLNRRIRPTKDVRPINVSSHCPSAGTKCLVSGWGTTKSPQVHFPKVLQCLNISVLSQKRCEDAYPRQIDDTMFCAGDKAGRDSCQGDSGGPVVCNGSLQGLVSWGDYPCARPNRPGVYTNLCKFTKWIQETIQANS
# FXIa inh – blocks human coagulation factor XIa protease activity; purified FXIa, Boc-Glu-Ala-Arg-AMC fluorogenic substrate; actives 0.14% (n = 220,000); inhibition, % at 5 µM; AID 798;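 active = inhibition of at least 40%; inactive = inhibition below 40%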;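 note: fluorescence of freed AMC excited at 355 nm; 0% = enzyme without compound and 100% = no enzyme blank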
# thrombin 1536 – inhibitors of human thrombin; actives 0.26% (n = 220,000); inhibition, % at 5 µM; alpha-thrombin, Boc-VPR-AMC fluorogenic substrate cleavage; AID 1046;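 active = inhibition at or above 40%; inactive = inhibition below 40%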;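 note: 0% = enzyme with no compound and 100% = wells without enzyme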
#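 System – human alpha-thrombin protein · Reagent – Boc-VPR-AMC substrate, 15 µM final · Compound – 5 µM single dose in 0.2% DMSO · Schedule – reaction at room temperature · Technique – AMC fluorescence at 355 nm excitation and 460 nm emission · Read-out basis – % inhibition relative to enzyme controls and enzyme-free blanks · Control set – no-compound enzyme wells and no-enzyme blanks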
# STAT3 activator – activators of IL-6 induced STAT3 signaling; activation (% of control), % at 5.6 µM; actives 0.91% (n = 190,000); U3A cells, IL-6 STAT3-luciferase reporter, luminescence; 100% = signal with IL-6 EC80 alone;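 active = activation above the screen-wide mean of compound activation plus 3 SD, cut at about 130% in these data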;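 note: 0% = background luminescence of wells with medium and substrate only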
#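 Material: human U3A cells carrying STAT3-luciferase construct. Measured by: reporter luminescence signal. Timing: compound 1 h, then IL-6 6 h at 37 °C.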
# Numbers without * were called inactive; x = not tested or not shown. Compounds with a hit are over-represented: about 3.5% of the library has one in this group of screens.
SMILES,AHR activator,FXIIa inh 1536,KLK5 inh,FXIa inh,thrombin 1536,STAT3 activator
C(=N\Nc1ccccn1)/c1c[nH]c2ccccc12,48*,11,1,1,-5,x
CCc1ccc(C(=O)CSc2n[nH]c(C)n2)cc1,56*,15,-21,8,0,96
Oc1ccccc1/C=N/Nc1cc(N2CCCC2)nc(N2CCCC2)n1,13,10,-6,9,-4,86
CCOC(=O)C1CCCN(C(=O)c2cnn3c(C(F)(F)F)cc(-c4ccccc4)nc23)C1 (stereo unspecified),-1,13,-11,2,-3,94
CC(=O)n1cc([C@@H]2C=C(C(=O)NCc3ccccc3)O[C@H](OCCCCO)C2)c2ccccc21,73*,10,3,6,2,x
O=c1[nH]c(/C=C/c2ccccc2[N+](=O)[O-])nc2ccccc12,79*,4,-10,6,-4,106
CN1CCc2c1nc1ccccc1c2N=C1CCCN1Cc1ccccc1,2,0,-7,-4,-5,104
CCCCn1c(SCC(=O)c2ccc(OC)c(OC)c2)nc2cc(S(N)(=O)=O)ccc21,7,14,-6,0,-7,100
Nc1ccccc1C(=O)NC1CCCNC1=O (stereo unspecified),0,x,x,x,x,x
COc1ccc([N+](=O)[O-])cc1NC1CCCCC1,2,-3,2,1,2,111
CCCCCCCCCCCC(=O)N1CC(=O)NC(=O)C1,-3,46*,54*,27,27,x
O=C(COC(=O)c1ccc2c(c1)OCO2)Nc1ccccc1OC(F)F,-1,x,x,x,x,x
COc1cccc(C(=O)NC(=S)Nc2ccc3c4c(cccc24)CC3)c1,67*,16,23,1,13,101
O=C(CN1CCOCC1)Nc1ccc(Oc2ccccc2)cc1,8,7,3,-7,-5,96
Cc1nnc(NC(=O)Nc2cccc(Cl)c2)s1,71*,15,-4,5,1,103
COc1ccc(N2CCN(c3ccc(NC(=O)NN)cc3)CC2)cc1,2,x,x,x,x,x
CSCC[C@H](NS(=O)(=O)c1ccc(C(C)=O)cc1)c1nnc2ccccn12,2,x,x,x,x,x
COc1cccc(-c2c(C(=O)N/N=C(\C)c3ccco3)nnn2-c2nonc2N)c1,5,x,x,x,x,x
COc1ccc(CCN2Cc3c(cccc3[N+](=O)[O-])C2=O)cc1OC,-2,x,x,x,x,x
CCSc1nnc(NC(=O)c2ccco2)s1,15,-1,33,9,44*,96
Cc1cc2nc(-c3cccnc3SCC(=O)NC3CC3)[nH]c2cc1C,55*,7,4,2,-4,111
Cc1ccc(OCCCn2ccnc2)cc1C,18,16,-4,1,0,95
Cc1ccc2oc(-c3cccc(NC(=O)c4ccc(Br)o4)c3C)nc2c1,32,4,-9,0,1,98
Cc1cccc(NC(=S)N=Nc2c(O)n(CN3CCOCC3)c3ccccc23)c1C,55*,16,-7,10,0,117
CC1CCC2(CC1)SCC(=O)N2c1ccccc1 (stereo unspecified),0,24,91*,21,20,95
SMILES,AHR activator,FXIIa inh 1536,KLK5 inh,FXIa inh,thrombin 1536,STAT3 activator
Cc1nc(NC(=O)c2ccccc2)sc1-c1csc(Nc2ccc(C(=O)O)cc2)n1,x,5,0,2,-4,x
COc1cc(OC)cc(C(=O)N(CCCN2C(=O)c3cccc4cccc(c34)C2=O)c2cccc(OC)c2)c1,103*,10,8,5,-7,107
COc1cccc(/C=N/Nc2ncnc3c2[nH]c2ccc(C)cc23)c1OC,62*,4,1,2,0,x
O=C1CCNc2cc3ccccc3cc21,17,19,-4,15,22,137*
O=C(NNC(=O)c1cccnc1)Nc1ccc([N+](=O)[O-])cc1,2,24,42*,9,34,103
CCOC(=O)c1ccc(NC(=O)Nc2ccccn2)cc1,-2,12,x,1,-1,87
CCOc1cc(C(=O)Nc2cc(C)on2)cc(OCC)c1OCC,64*,13,0,6,7,100
COc1ccccc1N1CCN(C(=O)CCCN2C(=O)c3cccc4cccc(c34)C2=O)CC1,1,15,-3,6,-11,93
Cc1nnc(N2CCN(c3ccccc3)CC2)c2nn(-c3ccccc3F)c(C)c12,x,x,x,x,x,96
CCOC(=O)c1c(C)n(CCNC(C)=O)c2ccc(O)cc12,3,17,-4,2,1,103
